Assay results from ChEMBL document CHEMBL2417398, “Synthesis, antileishmanial activity and structure-activity relationship of 1-N-X-phenyl-3-N'-Y-phenyl-benzamidines” (Eur J Med Chem, 2013).

How the values were obtained:
Leishmania amazonensis = assay: Antileishmanial activity against Leishmania amazonensis MHOM/BR/77/LTB0016 promastigotes after 24 hrs by cell counting; format: functional, organism-based
How it was run: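 L. amazonensis MHOM/BR/77/LTB0016 promastigotes grown at 25 °C in LIT medium with 10% (v/v) heat-inactivated FCS, harvested in late log phase and set to 4 x 10^6 /mL. Drugs in DMSO (up to 1.6% v/v) at 160 to 5 μg/mL for 24 h. Surviving parasites counted in a Neubauer chamber. Inhibition taken against DMSO and untreated controls. IC50 from linear regression of % inhibition versus log concentration.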

Leishmania braziliensis = assay: Antileishmanial activity against Leishmania braziliensis promastigotes after 24 hrs by cell counting; format: functional, organism-based
How it was run: (§1)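 Promastigotes given drugs in DMSO (at most 1.6% v/v) over 160 to 5 μg/mL for 24 h. Remaining parasites counted in a Neubauer chamber and % inhibition set against DMSO-only and parasite-only controls. IC50 derived by linear regression of % inhibition against log drug concentration.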

Leishmania chagasi = assay: Antileishmanial activity against Leishmania chagasi promastigotes after 24 hrs by cell counting; format: functional, organism-based; how it was run: as §1
[1] = Cytotoxicity against macrophages (unknown origin) at 320 ug/ml; format: cell-based; settings: macrophage
[2] = Leishmania amazonensis, MHOM/BR/77/LTB0016, 24 h

SMILES | logIC50 (Leishmania amazonensis; [2]) | other results
COc1ccc(/C(=N/c2ccccc2)Nc2cccc(Cl)c2)cc1 | 1.11 | 
COc1ccc(/C(=N/c2ccccc2)Nc2ccc(F)cc2)cc1 | 1.43 | 
COc1ccc(/C(=N/c2ccccc2)Nc2cccc(F)c2)cc1 | 1.62 | 
COc1ccc(/C(=N/c2ccccc2)Nc2ccc(Br)cc2)cc1 | 1.34 | 
COc1ccc(/C(=N/c2ccccc2)Nc2cccc(OC)c2)cc1 | 1.68 | 
COc1ccc(/C(=N/c2ccccc2)Nc2ccc([N+](=O)[O-])cc2)cc1 | 1.22 | 
COc1ccc(/C(=N/c2ccccc2)Nc2cccc([N+](=O)[O-])c2)cc1 | 2.59 | 
COc1ccc(/C(=N/c2ccccc2)Nc2ccc(O)cc2)cc1 | 2.51 | 
COc1ccc(/C(=N/c2ccccc2)Nc2cccc(O)c2)cc1 | 2.65 | 
COc1ccc(/C(=N/c2ccccc2)Nc2ccc(C)cc2)cc1 | 2.42 | 
COc1ccc(/C(=N/c2ccccc2)Nc2cccc(C)c2)cc1 | 2.42 | 
COc1ccc(/C(=N/c2ccccc2)Nc2ccc(S(N)(=O)=O)cc2)cc1 | 1.79 | 
COc1ccc(/C(=N/c2ccccc2)Nc2ccc(Cl)c([N+](=O)[O-])c2)cc1 | 1.1 | 
COc1ccc(/C(=N/c2ccccc2)Nc2ccccc2)cc1 [listing 1 of 2 here] | 1.9 | logIC50 (Leishmania braziliensis; Leishmania braziliensis, 24 h): 2.05; logIC50 (Leishmania chagasi; Leishmania chagasi, 24 h): 2.76
COc1ccc(/N=C(\Nc2ccccc2)c2ccc(OC)cc2)cc1 [listing 1 of 2 here] | 1.82 | logIC50 (Leishmania braziliensis; Leishmania braziliensis, 24 h): 1.42; logIC50 (Leishmania chagasi; Leishmania chagasi, 24 h): 2.04
COc1ccc(/N=C(\Nc2ccc(OC)cc2)c2ccccc2)cc1 [listing 1 of 2 here] | 1.62 | logIC50 (Leishmania braziliensis; Leishmania braziliensis, 24 h): 2.13; logIC50 (Leishmania chagasi; Leishmania chagasi, 24 h): > 3
COc1cccc(/C(=N/c2ccccc2)Nc2ccccc2)c1 | 2.56 | 
COc1ccc(/N=C(\Nc2ccccc2)c2ccccc2)cc1 | 2.8 | 
COc1ccc(/N=C(\Nc2ccccc2)c2cccc(OC)c2)cc1 | 2.57 | 
COc1ccc(/N=C(\Nc2ccccc2)c2ccc(OC)cc2)cc1 [listing 2 of 2 here] |  | logIC50 (Leishmania amazonensis): 2.8; logIC50 (Leishmania braziliensis): 1.52; Activity [1]: 15%; logIC50 (Leishmania chagasi): 1.95
COc1ccc(/N=C(\Nc2ccc(OC)cc2)c2ccccc2)cc1 [listing 2 of 2 here] |  | logIC50 (Leishmania amazonensis): 2.24; logIC50 (Leishmania braziliensis): 2.25; Activity [1]: 100%; logIC50 (Leishmania chagasi): 2.25
COc1ccc(/N=C(\Nc2ccc(OC)cc2)c2ccc(OC)cc2)cc1 | > 3 | 
COc1ccc(/N=C(\Nc2ccccc2)c2ccc3c(c2)OCO3)cc1 | 1.6 | 
COc1ccc(/C(=N/c2ccccc2)Nc2ccc(Cl)cc2)cc1 | 1.9 | 
COc1ccc(/C(=N/c2ccccc2)Nc2ccccc2)cc1 [listing 2 of 2 here] |  | logIC50 (Leishmania amazonensis): 1.85; logIC50 (Leishmania braziliensis): 1.9; Activity [1]: Non-toxic; logIC50 (Leishmania chagasi): 1.91
N=C(N)c1ccc(OCCCCCOc2ccc(C(=N)N)cc2)cc1 [PENTAMIDINE] | 1.05 | logIC50 (Leishmania braziliensis; Leishmania braziliensis, 24 h): 1.36; Activity [1]: 100%; logIC50 (Leishmania chagasi; Leishmania chagasi, 24 h): 1.76
